According to ChEMBL document CHEMBL3352137, “Modification on ursodeoxycholic acid (UDCA) scaffold. discovery of bile acid derivatives as selective agonists of cell-surface G-protein coupled bile acid receptor 1 (GP-BAR1)” (J Med Chem, 2014):
The source made the active and inactive calls. The rule behind the calls is not given here.

Experiments:
[1] = biological target: T1, G-protein coupled bile acid receptor 1 (Homo sapiens) (UniProt Q8TDU6); assay: (§1) Agonist activity at human GPBAR1 expressed in HEK293T cells assessed as stimulation of cAMP response element-mediated receptor transactivation by luciferase reporter gene assay; assay type: functional, cell-based; settings: HEK-293T
T1 sequence (whole entry): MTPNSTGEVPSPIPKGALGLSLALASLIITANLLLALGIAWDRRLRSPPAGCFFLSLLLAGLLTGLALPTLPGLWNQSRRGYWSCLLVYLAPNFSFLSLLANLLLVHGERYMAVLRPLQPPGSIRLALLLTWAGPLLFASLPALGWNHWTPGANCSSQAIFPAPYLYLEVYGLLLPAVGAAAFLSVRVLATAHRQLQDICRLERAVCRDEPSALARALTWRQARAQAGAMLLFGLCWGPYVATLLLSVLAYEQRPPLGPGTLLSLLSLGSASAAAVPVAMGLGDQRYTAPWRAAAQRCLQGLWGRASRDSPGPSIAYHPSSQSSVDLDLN
Procedure, shortened: (§2)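 HEK-293T cells were cotransfected with a CRE-driven luc2P reporter (pGL4.29), pCMVSPORT6-human GP-BAR1 and a Renilla vector. 24 h after transfection they were stimulated for 18 h (10 μM single point; 0.1, 1 and 10 μM for EC50). Lysates were read for luciferase as a measure of intracellular cAMP rise, with TLCA 10 μM as reference. Data are mean ± standard error of at least three determinations in duplicate.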

[2] = biological target: T2, G-protein coupled bile acid receptor 1 (Homo sapiens, UniProt Q8TDU6); assay: as §1; assay type: functional, cell-based, HEK-293T; procedure, shortened: as §2
T2 sequence (Q8TDU6 whole entry): T1 sequence (whole entry)

[3] = system: Mus musculus; assay: Induction of FXR-mediated OST mRNA expression in CD1 mouse liver at 64 mg/kg, po measured 3 to 24 hrs post dose by real-time PCR method; assay type: functional, organism-based; set-up: dose 64 mg/kg
Procedure, shortened: (§3)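 Male CD1 mice (n = 3, 4) received a single oral dose of 64 mg/kg. Liver and ileum were collected at 6 or 24 h (3, 6 and 24 h also stated). Target mRNA was measured by SYBR real-time PCR (0.2 μM primers, 10 ng template, 40 cycles of 95 °C 20 s / 60 °C 30 s), with all reactions in triplicate. Comparison was versus control mice.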

[4] = system: Mus musculus; assay: Induction of FXR-mediated BSEP mRNA expression in CD1 mouse liver at 64 mg/kg, po measured 3 to 24 hrs post dose by real-time PCR method; assay type: functional, organism-based; set-up: dose 64 mg/kg; procedure, shortened: as §3
[5] = system: Mus musculus; assay: Induction of GPBAR1-mediated pro-glucagon-1 mRNA expression in CD1 mouse intestine at 64 mg/kg, po measured 6 hrs post dose by real-time PCR method; assay type: functional; procedure, shortened: as §3
[6] = system: Mus musculus; assay: Increase in plasma bile acid level in CD1 mouse model of ANIT-induced cholestasis at 16 mg/kg, po
[7] = system: Mus musculus; assay: Increase in plasma tauro-cholic acid level in CD1 mouse model of ANIT-induced cholestasis at 16 mg/kg, po
[8] = system: Mus musculus; assay: Increase in plasma tauro-muricholic acid level in CD1 mouse model of ANIT-induced cholestasis at 16 mg/kg, po
[9] = biological target: T3, Bile acid receptor (Homo sapiens) (UniProt Q96RI1); assay: Agonist activity at FXR (unknown origin) expressed in human HepG2 cells assessed as stimulation of FXR response element IR1-mediated receptor transactivation at 50 uM in presence of CDCA by luciferase reporter gene assay; assay type: cell-based
T3 sequence (whole entry): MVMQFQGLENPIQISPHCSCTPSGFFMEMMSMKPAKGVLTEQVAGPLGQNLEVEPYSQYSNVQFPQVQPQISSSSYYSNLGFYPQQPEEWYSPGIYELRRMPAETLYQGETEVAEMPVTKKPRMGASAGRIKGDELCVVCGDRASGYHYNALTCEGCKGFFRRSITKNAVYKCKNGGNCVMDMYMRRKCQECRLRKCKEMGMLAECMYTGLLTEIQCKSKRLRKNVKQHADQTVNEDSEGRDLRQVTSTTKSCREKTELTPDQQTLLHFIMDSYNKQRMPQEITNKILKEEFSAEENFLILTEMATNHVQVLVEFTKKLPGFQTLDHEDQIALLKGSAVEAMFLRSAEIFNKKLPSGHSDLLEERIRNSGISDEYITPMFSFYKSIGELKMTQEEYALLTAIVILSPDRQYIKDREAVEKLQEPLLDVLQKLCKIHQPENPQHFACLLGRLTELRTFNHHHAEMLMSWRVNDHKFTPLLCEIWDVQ
Procedure, shortened: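 HepG2 cells were cotransfected with pSG5-FXR, pSG5-RXR, the IR1-containing p(hsp27)-TK-LUC reporter and a Renilla vector (pGL4.70). 24 h after transfection they were stimulated for 18 h with 10 μM CDCA plus 50 μM compound. Lysates were read for luciferase. Data are the RLU/RRU ratio, mean ± standard error, compared with CDCA and untreated cells.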

[10] = system: HEK-293T; assay: Toxicity against HEK293T cells at 50 uM; assay type: cell-based; settings: human
[11] = system: Mus musculus; assay: Induction of FXR-mediated BSEP mRNA expression in CD1 mouse liver at 64 mg/kg, po measured 24 hrs post dose by real-time PCR method; assay type: functional, organism-based; set-up: dose 64 mg/kg; procedure, shortened: as §3
[12] = system: Mus musculus; assay: Induction of FXR-mediated OST mRNA expression in CD1 mouse liver at 64 mg/kg, po measured 24 hrs post dose by real-time PCR method; assay type: functional, organism-based; set-up: dose 64 mg/kg; procedure, shortened: as §3
[13] = system: Mus musculus; assay: Effect on body weight loss in CD1 mouse model of ANIT-induced cholestasis at 64 mg/kg, po; assay type: functional, organism-based; set-up: dose 64 mg/kg
[14] = system: Mus musculus; assay: Effect on plasma bile acid level in CD1 mouse model of ANIT-induced cholestasis at 64 mg/kg, po; assay type: functional, organism-based; set-up: dose 64 mg/kg

Structure (SMILES): C[C@H](CCO)[C@H]1CC[C@H]2[C@@H]3[C@@H](O)C[C@@H]4C[C@H](O)CC[C@]4(C)[C@H]3CC[C@]12C
- Activity [1]: Dose-dependent effect
- EC50 [2]: 24.4 µM

Structure (SMILES): C[C@H](CCCCC(=O)O)[C@H]1CC[C@H]2[C@@H]3[C@@H](O)C[C@@H]4C[C@H](O)CC[C@]4(C)[C@H]3CC[C@]12C
- Activity [1]: Dose-dependent effect
- EC50 [2]: 17.2 µM
- Activity [3]: inactive
- Activity [4]: inactive
- fold change (FC) [5]: 2
- Activity [6]: Active
- Activity [7]: Active
- Activity [8]: Active

Structure (SMILES): C[C@H](CCCCC(=O)O)[C@H]1CC[C@H]2[C@@H]3[C@H](O)C[C@@H]4C[C@H](O)CC[C@]4(C)[C@H]3CC[C@]12C
- Activity [9]: Active
- Activity [10]: Toxic

Structure (SMILES): C[C@H](CCC(=O)O)[C@H]1CC[C@H]2[C@@H]3[C@@H](O)C[C@@H]4C[C@H](O)CC[C@]4(C)[C@H]3CC[C@]12C
- Activity [11]: Active
- Activity [12]: Active
- Activity [13]: inactive
- Activity [14]: inactive
